Test results as given in ChEMBL document CHEMBL1212810, “Carbon metabolism-mediated myogenic differentiation” (Nat Chem Biol, 2010).
Active and inactive are the calls of the source. No cut-off for these calls is given here.

Key:
Type in all cases: functional, cell-based
C2C12 [1] = assay: Induction of cell differentiation in mouse C2C12 cells assessed as myosin heavy chain expression at 1 uM
How it was run: (§1)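 Mouse C2C12 myoblasts were treated with statin. Differentiation was read as myosin heavy chain expression by immunofluorescence.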

RD [2] = assay: Induction of cell differentiation of human RD cells assessed as troponin expression after 4 days by immunofluorescence method
How it was run: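 Human RD embryonal rhabdomyosarcoma cells were treated in normal growth medium for four days, then scored for differentiation.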

RD [3] = assay: Inhibition of anchorage-independent growth in human RD cells at 10 uM
How it was run: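 Human RD embryonal rhabdomyosarcoma cells were treated and scored for anchorage-independent growth on soft agar.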

C2C12 [4] = assay: Induction of cell differentiation in mouse C2C12 cells assessed as myosin heavy chain expression at 5 uM; how it was run: as §1
C2C12 [5] = assay: Induction of cell differentiation in mouse C2C12 cells assessed as myosin heavy chain expression at 10 uM; how it was run: as §1
C2C12 [6] = assay: Induction of cell differentiation in mouse C2C12 cells assessed as myosin heavy chain expression at 10 uM in presence of 250 uM cholesterol
C2C12 [7] = assay: Inhibition of serum withdrawal-induced cell differentiation in mouse C2C12 cells assessed as myosin heavy chain expression
C2C12 [8] = assay: Inhibition of shATP citrate lyase-induced cell differentiation in mouse C2C12 assessed as myosin heavy chain expression at 100 nM

CC(C)n1c(/C=C/C(O)CC(O)CC(=O)O)c(-c2ccc(F)cc2)c2ccccc21 (centres undefined)
Activity (C2C12 [1]): Active | Activity (RD [2]): Active | inhibition (RD [3]): Active

CC[C@H](C)C(=O)O[C@H]1C[C@H](O)C=C2C=C[C@H](C)[C@H](CC[C@@H](O)C[C@@H](O)CC(=O)O)[C@H]21
Activity (C2C12 [4]): Active | Activity (C2C12 [5]): Active | Activity (C2C12 [6]): Active

CC(C)CCC[C@@H](C)[C@H]1CC[C@H]2[C@@H]3CC=C4C[C@@H](O)CC[C@]4(C)[C@H]3CC[C@]12C
inhibition (C2C12 [7]): Active

CC(/C=C/C(=O)NO)=C\[C@@H](C)C(=O)c1ccc(N(C)C)cc1
inhibition (C2C12 [8]): Active

CC(C)c1c(C(=O)Nc2ccccc2)c(-c2ccccc2)c(-c2ccc(F)cc2)n1CC[C@@H](O)C[C@@H](O)CC(=O)O
Activity (C2C12 [1]): Active
